# Assay results taken from ChEMBL document CHEMBL1137618, “Synthesis and structure-activity relationship studies of 3,6-diazabicyclo[3.2.0]heptanes as novel alpha4beta2 nicotinic acetylcholine receptor selective agonists” (J Med Chem, 2007).
# Experiments:
# [1] = Displacement of [3H]cytisine from neuronal nicotinic acetylcholine receptor in rat brain membrane; format: cell membranes
# [2] = target: T1, Neuronal acetylcholine receptor; alpha4/beta2 (Homo sapiens, UniProt P17787+P43681); experiment: Agonist activity at recombinant human alpha-4-beta-2 nAChR expressed in HEK293 cells assessed as induction of calcium influx by FLIPR assay relative to nicotine; format: functional, cell-based
# Method in brief: (§1)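 HEK-293 lines stably expressing human α4β2 or α3β4 nAChR, grown 24-48 h at 37 °C on poly-D-lysine in DMEM/10% FBS. Loaded with 2-4 µM Fluo-4 AM for ~0.75-1 h at room temperature in the dark, in NMDG Ringer pH 7.4. Serial log dilutions added, then peak calcium fluorescence read on FLIPR after buffer-blank subtraction.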
# [3] = target: T1, Neuronal acetylcholine receptor; alpha4/beta2; experiment: Agonist activity at recombinant human alpha-4-beta-2 nAChR expressed in HEK293 cells assessed as induction of calcium influx by FLIPR assay; format: functional, cell-based
# [4] = target: T2, Neuronal acetylcholine receptor; alpha3/beta4 (Homo sapiens, UniProt P30926+P32297); experiment: Agonist activity at recombinant human alpha3beta4 nAChR expressed in HEK293 cells assessed as induction of calcium influx by FLIPR assay relative to nicotine; format: functional, cell-based; method in brief: as §1
# [5] = target: T2, Neuronal acetylcholine receptor; alpha3/beta4; experiment: Agonist activity at recombinant human alpha-3-beta-4 nAChR expressed in HEK293 cells assessed as induction of calcium influx by FLIPR assay; format: functional, cell-based
# T1 sequence (P17787 whole entry): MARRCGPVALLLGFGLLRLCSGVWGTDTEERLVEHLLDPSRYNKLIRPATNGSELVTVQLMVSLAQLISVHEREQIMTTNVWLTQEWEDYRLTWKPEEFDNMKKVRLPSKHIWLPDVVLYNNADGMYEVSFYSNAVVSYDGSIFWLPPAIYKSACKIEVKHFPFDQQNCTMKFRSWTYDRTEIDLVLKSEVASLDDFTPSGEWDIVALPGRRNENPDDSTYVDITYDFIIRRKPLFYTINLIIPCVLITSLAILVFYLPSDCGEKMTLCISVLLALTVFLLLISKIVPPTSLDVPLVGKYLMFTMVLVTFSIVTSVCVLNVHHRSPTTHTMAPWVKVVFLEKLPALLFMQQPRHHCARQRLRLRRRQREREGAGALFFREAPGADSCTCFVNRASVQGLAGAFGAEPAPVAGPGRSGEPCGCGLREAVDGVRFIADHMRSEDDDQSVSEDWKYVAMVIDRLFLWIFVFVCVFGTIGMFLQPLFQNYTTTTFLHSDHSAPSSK
# T1 sequence (P43681 whole entry): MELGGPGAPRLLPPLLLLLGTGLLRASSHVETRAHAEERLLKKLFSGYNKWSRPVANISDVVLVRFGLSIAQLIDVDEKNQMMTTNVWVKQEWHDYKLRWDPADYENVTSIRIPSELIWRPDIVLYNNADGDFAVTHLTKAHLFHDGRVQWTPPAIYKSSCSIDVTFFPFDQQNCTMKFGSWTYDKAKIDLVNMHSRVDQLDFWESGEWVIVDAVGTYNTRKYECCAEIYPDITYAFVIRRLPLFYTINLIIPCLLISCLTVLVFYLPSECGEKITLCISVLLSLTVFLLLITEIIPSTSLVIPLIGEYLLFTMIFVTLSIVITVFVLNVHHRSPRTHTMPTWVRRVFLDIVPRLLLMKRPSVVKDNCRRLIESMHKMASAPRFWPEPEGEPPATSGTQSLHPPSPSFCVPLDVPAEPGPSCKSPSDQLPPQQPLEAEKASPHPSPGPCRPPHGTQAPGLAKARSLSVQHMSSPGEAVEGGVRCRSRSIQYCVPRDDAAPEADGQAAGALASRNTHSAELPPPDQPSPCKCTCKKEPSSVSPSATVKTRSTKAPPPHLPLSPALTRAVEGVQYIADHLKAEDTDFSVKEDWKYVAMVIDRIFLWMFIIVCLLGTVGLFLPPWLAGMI
# T2 sequence (P30926 whole entry): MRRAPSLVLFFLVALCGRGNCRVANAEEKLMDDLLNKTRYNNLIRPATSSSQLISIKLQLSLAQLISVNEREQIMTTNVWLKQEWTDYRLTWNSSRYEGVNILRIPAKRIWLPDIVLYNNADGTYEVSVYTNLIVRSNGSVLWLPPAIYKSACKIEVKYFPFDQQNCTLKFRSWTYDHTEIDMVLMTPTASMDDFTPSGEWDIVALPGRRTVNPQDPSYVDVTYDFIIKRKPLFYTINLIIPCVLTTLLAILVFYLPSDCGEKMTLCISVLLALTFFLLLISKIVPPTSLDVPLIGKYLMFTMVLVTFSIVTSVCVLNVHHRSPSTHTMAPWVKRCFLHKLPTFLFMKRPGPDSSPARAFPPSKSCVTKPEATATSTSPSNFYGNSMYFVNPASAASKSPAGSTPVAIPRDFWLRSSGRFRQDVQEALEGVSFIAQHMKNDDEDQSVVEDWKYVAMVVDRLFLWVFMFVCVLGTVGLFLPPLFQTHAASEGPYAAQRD
# T2 sequence (P32297 whole entry): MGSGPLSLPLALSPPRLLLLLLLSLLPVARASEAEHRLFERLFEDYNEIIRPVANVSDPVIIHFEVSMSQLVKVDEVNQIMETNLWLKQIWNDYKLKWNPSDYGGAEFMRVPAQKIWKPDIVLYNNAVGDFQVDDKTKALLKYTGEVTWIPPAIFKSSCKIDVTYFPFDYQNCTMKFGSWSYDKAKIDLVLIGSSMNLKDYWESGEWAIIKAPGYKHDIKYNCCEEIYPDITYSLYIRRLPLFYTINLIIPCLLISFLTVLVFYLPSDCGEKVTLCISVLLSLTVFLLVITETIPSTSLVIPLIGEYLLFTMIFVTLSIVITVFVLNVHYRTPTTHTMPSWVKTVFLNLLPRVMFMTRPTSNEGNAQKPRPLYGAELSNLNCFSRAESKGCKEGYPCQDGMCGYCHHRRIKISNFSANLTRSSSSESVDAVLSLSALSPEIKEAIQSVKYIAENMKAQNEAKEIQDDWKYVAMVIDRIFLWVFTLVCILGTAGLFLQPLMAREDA
SMILES,Ki [1] [nM],Log Ki [1],Activity [2] [%],EC50 ([3]; read-out: EC50) [nM],EC50 ([3]; read-out: Log EC50 (converted)) [nM],Activity [4] [%],EC50 ([5]; read-out: EC50) [nM],EC50 ([5]; read-out: Log EC50 (converted)) [nM]
N=C(NO)c1cncc(N2C[C@H]3CNC[C@H]32)c1,29.1,-7.54,76,7200,6760,< 10,,
Cc1cc(N2C[C@H]3CN[C@H]3C2)cnc1C,0.3,-9.59,124,200,,96,3300,
c1cncc(N2C[C@@H]3CNC[C@@H]32)c1,0.7,-9.15,101,2800,2690,97,9700,
Clc1cc(N2C[C@@H]3CN[C@@H]3C2)cnc1Cl [SOFINICLINE],0.3,-9.53,110,400,,92,1500,
Cc1cncc(N2C[C@@H]3CNC[C@@H]32)c1,1.1,-8.94,68,10400,,74,16900,
N#Cc1cc(N2C[C@H]3CNC[C@H]32)cnc1Br,0.3,-9.6,100,400,324,95,2000,
Cc1cc(N2C[C@H]3CNC[C@H]32)cnc1Cl,0.2,-9.7,133,200,229,97,600,
Cc1ncc(N2C[C@H]3CN[C@H]3C2)cc1C#N,0.06,-10.22,136,500,43.7,101,90,
COc1cncc(N2C[C@H]3CNC[C@H]32)c1,0.8,-9.12,90,3600,3390,72,25800,
Clc1ccc(N2C[C@H]3CN[C@H]3C2)cn1,0.2,-9.77,126,30,24.5,105,400,34.7
c1coc(-c2cncc(N3C[C@H]4CNC[C@H]43)c2)n1,,,< 10,,,< 10,,
Clc1cc(N2C[C@H]3CN[C@H]3C2)cnc1Cl,0.04,-10.4,162,400,41.7,98,50,
C#Cc1cncc(N2C[C@@H]3CNC[C@@H]32)c1,0.6,-9.21,45,20400,13500,33,33200,13200
Cc1cc(N2C[C@@H]3CNC[C@@H]32)cnc1Cl,0.2,-9.7,134,600,,89,2200,
COc1cncc(N2C[C@H]3CN[C@H]3C2)c1,0.1,-9.96,130,1000,,99,1000,
N#Cc1cc(N2C[C@@H]3CN[C@@H]3C2)cnc1Br,0.3,-9.51,146,800,,91,600,
Cc1cc(N2C[C@@H]3CN[C@@H]3C2)cnc1Cl,0.08,-10.1,134,300,,100,700,
Cc1ncc(N2C[C@@H]3CN[C@@H]3C2)cc1C#N,0.6,-9.2,119,800,724,94,900,
Clc1cncc(N2C[C@H]3CNC[C@H]32)c1,3,-8.53,88,8100,7240,81,23000,
C#Cc1cncc(N2C[C@H]3CNC[C@H]32)c1,,,77,13400,4900,57,86900,77600
Brc1cncc(N2C[C@H]3CNC[C@H]32)c1,3.1,-8.51,31,4400,4070,< 10,,
